This passage reports inhibition results from ChEMBL document CHEMBL1153722, “Design, synthesis, and characterization of peptide-based rab geranylgeranyl transferase inhibitors” (J Med Chem, 2009).

Values joined by “and” are separate entries in the source; they are usually repeats but may differ in a detail not shown here. Identical values can stand only once. Square brackets hold non-standard residues; d marks the D form. Peptide text beside a SMILES is read from it. * marks the point of attachment. Hydrocinnamoyl = O=C(CCc1ccccc1)*; Undecanoyl = CCCCCCCCCCC(=O)*; pGlu = O=C1CC[C@@H](C(=O)O)N1; Ac6c = NC1(C(=O)O)CCCCC1; NHBn = c1ccc(CN*)cc1; NHOH = ON*

The species entered for the assay is Rattus norvegicus. Put plainly: Inhibition of rat recombinant Rab geranylgeranyltransferase at 100 uM in presence of canine Rab7 and rat REP1 NBD-FPP based continuous fluorimetric assay. The essentials:
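Continuous fluorometric assay in 96/384-well format: 3 μM Rab7, 3 μM REP1, 9 μM NBD-FPP and 400 nM RabGGTase, with or without inhibitor. […] IC50 was calculated from three independent measurements.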
As usually defined, the inhibition is the relative decrease from the control value, in per cent. For `O=C(N[C@@H](CO)C(=O)N[C@@H](Cc1ccccc1)C(=O)N[C@@H](CO)C(=O)Nc1ccc(N2CCOCC2)cc1)C(Br)C(Br)c1ccc(F)cc1` (stereo not given in full), the inhibition was found to be 70%. As for `O=C(CCc1ccc(F)cc1)N[C@@H](Cc1ccc(O)cc1)C(=O)NCC(=O)N[C@@H](Cc1ccc(O)cc1)C(=O)Nc1ccccc1`, the inhibition is 99%.

With `CCCCCCCCCCC(=O)N[C@@H](Cc1c[nH]cn1)C(=O)N[C@@H](Cc1ccccc1)C(=O)N[C@@H](Cc1ccc(O)cc1)C(=O)NOC(C)(C)C`, the inhibition came out at 76%.

On to `CC(C)C[C@H](NC(=O)[C@H](COC(C)(C)C)NC(=O)[C@H](Cc1ccccc1)NC(=O)/C=C/c1ccc(F)cc1)C(=O)Nc1nccs1`, for which the inhibition came to 112%. Then `COc1ccc(C[C@@H](C(=O)N(C)[C@@H](Cc2ccccc2)C(=O)O)N(C)C(=O)[C@@H](Cc2ccc(O)cc2)NC(=O)OCc2ccccc2)cc1`, with 25%; and `COC(=O)[C@H](Cc1ccccc1)NC(=O)CNC(=O)[C@@H]1CCCN1C(=O)/C=C/c1ccccc1`, with 89%; and `C[C@H](NC(=O)CCc1ccccc1)C(=O)N[C@@H](Cc1ccccc1)C(=O)N[C@@H](CCC(N)=O)C(=O)NNc1ccccc1`, with 5%. Then `O=C(/C=C/c1ccc(F)cc1)N[C@@H](CO)C(=O)N[C@@H](Cc1ccccc1)C(=O)N[C@@H](CO)C(=O)NC1CCCCC1`, with 86%; and `CCCCCCCCCC(=O)N[C@@H](Cc1c[nH]cn1)C(=O)N[C@@H](Cc1cnc[nH]1)C(=O)N[C@@H](Cc1ccc(O)cc1)C(=O)OCCN`, with 29%. Then `O=C(CNC(=O)[C@H](Cc1ccc(O)cc1)NCCc1ccc(F)cc1)N[C@@H](Cc1ccc(O)cc1)C(=O)N1CCOCC1`, with 92%; and `O=C(CNC(=O)c1coc(-c2ccccc2)n1)NCC(=O)N[C@@H](Cc1c[nH]cn1)C(=O)Nc1ccc(F)cc1F`, with 112%. Turning to `CCCCCCCCCCCOc1ccc(C(=O)N[C@@H](Cc2ccc(O)cc2)C(=O)N[C@@H](Cc2ccc(O)cc2)C(=O)N[C@@H](Cc2ccc(O)cc2)C(=O)OCCN)cc1`, the inhibition came to 40%. `CCCCCCCCCCCCCC(=O)OC[C@H](NC(=O)[C@H](Cc1ccccc1)NC(=O)[C@H](CCCCNC(=O)c1csc(-c2cccnc2)n1)NC(=O)c1csc(-c2cccnc2)n1)C(=O)O`: the inhibition is 67%. For `C[C@H](NC(=O)c1coc(-c2ccccc2)n1)C(=O)NCC(=O)N[C@@H](Cc1c[nH]cn1)C(=O)Nc1ccc(F)cc1F` the value was 76%; for `O=C(CCc1ccccc1)N[C@@H](CO)C(=O)N[C@@H](Cc1ccccc1)C(=O)N[C@@H](CO)C(=O)O` (Hydrocinnamoyl-Ser-Phe-Ser-OH), 95%; for `COC(=O)[C@H](Cc1ccc(O)cc1)NC(=O)CNC(=O)[C@H](Cc1ccc(O)cc1)NC(=O)CCc1ccc(F)cc1`, 90%. For `CC[C@H](C)[C@H](NC(=O)c1ccc(-c2ccccc2)cc1)C(=O)N[C@@H](C(=O)N[C@@H](CCC(N)=O)C(=O)N1CCOCC1)C(C)C` the value was 92%; for `C[C@@H](NC(=O)CCc1ccccc1)C(=O)N[C@@H](Cc1ccccc1)C(=O)N[C@@H](CCC(N)=O)C(=O)O`, 111%; for `O=C(CNC(=O)c1csc(-c2ccccc2)n1)N[C@@H](Cc1ccccc1)C(=O)N[C@@H](Cc1cn(C(c2ccccc2)(c2ccccc2)c2ccccc2)cn1)C(=O)O`, 71%. Consider `C[C@@H](NC(=O)CCc1ccccc1)C(=O)N[C@@H](Cc1ccccc1)C(=O)N[C@@H](CCC(N)=O)C(=O)NC1CCCCC1`, for which the inhibition worked out at 44%. For `CCCCCCCCCCCOc1ccc(C(=O)N[C@@H](Cc2c[nH]cn2)C(=O)N[C@@H](Cc2ccc(O)cc2)C(=O)N[C@@H](Cc2ccccc2)C(=O)O)cc1` the value was 75%; for `O=C(CNC(=O)[C@H](Cc1c[nH]cn1)NC(=O)c1coc(-c2ccccc2)n1)N[C@@H](Cc1c[nH]c2ccccc12)C(=O)O`, 69%; for `CCCCCCCCCCC(=O)N[C@@H](Cc1c[nH]cn1)C(=O)N[C@@H](Cc1c[nH]cn1)C(=O)N[C@@H](Cc1ccc(O)cc1)C(=O)O` (Undecanoyl-His-His-Tyr-OH), 51%.

On to `CCCCCCCCCCC(=O)N[C@@H](Cc1c[nH]cn1)C(=O)N[C@@H](Cc1c[nH]cn1)C(=O)N[C@@H](CO)C(=O)NO` (Undecanoyl-His-His-Ser-{NHOH}), for which the inhibition is 78%. For `NC(=O)CC[C@H](NC(=O)[C@H](Cc1ccccc1)NC(=O)[C@H](CO)NC(=O)CCc1ccccc1)C(N)=O` (Hydrocinnamoyl-Ser-Phe-Gln-NH2) the value was 106%; for `O=C(/C=C/c1ccc(F)cc1)N[C@@H](CO)C(=O)N[C@@H](Cc1ccccc1)C(=O)N[C@@H](CO)C(=O)NCc1ccccc1`, 100%; for `O=C(N[C@@H](Cc1ccc(O)cc1)C(=O)N[C@@H](Cc1ccc(O)cc1)C(=O)N[C@@H](Cc1ccc(O)cc1)C(=O)O)OCc1ccccc1`, 51%.

Consider `CCCCCCCCCCC(=O)N[C@@H](Cc1ccc(O)cc1)C(=O)N[C@@H](Cc1c[nH]cn1)C(=O)N[C@@H](Cc1c[nH]cn1)C(N)=O` (Undecanoyl-Tyr-His-His-NH2), for which the inhibition amounted to 79%. For `O=C(/C=C/c1ccccc1)N[C@@H](Cc1ccccc1)C(=O)N[C@@H](Cc1ccccc1)C(=O)N[C@@H](Cc1ccc(O)cc1)C(=O)NC1CCCCC1` the value was 71%. For `CCCCCCCCCCC(=O)N[C@@H](Cc1c[nH]cn1)C(=O)N[C@@H](Cc1ccccc1)C(=O)N[C@@H](Cc1ccc(O)cc1)C(=O)O` (Undecanoyl-His-Phe-Tyr-OH) the value was 70%; for `CC(C)CCNC(=O)[C@H](Cc1ccccc1)NC(=O)CNC(=O)[C@@H]1CCCN1C(=O)/C=C/c1ccccc1`, 80%; for `CC[C@H](C)[C@H](NC(=O)CCc1ccc(F)cc1)C(=O)N[C@@H](C)C(=O)N[C@@H](CCC(N)=O)C(=O)NNc1ccccc1`, 81%. On to `CCCCCCCCCCCOc1ccc(C(=O)N[C@@H](Cc2ccc(O)cc2)C(=O)N[C@@H](Cc2ccc(O)cc2)C(=O)N[C@@H](Cc2ccc(O)cc2)C(=O)Nc2ccc(F)cc2F)cc1`, for which the inhibition was 101%. Then `O=C(CCc1ccccc1)N[C@@H](CO)C(=O)NCC(=O)N[C@@H](CO)C(=O)NCc1ccccc1` (Hydrocinnamoyl-Ser-Gly-Ser-NHBn), with 90%; and `C=CCOC(=O)[C@H](Cc1cn(C(c2ccccc2)(c2ccccc2)c2ccccc2)cn1)NC(=O)[C@H](Cc1ccccc1)NC(=O)CNC(=O)c1csc(-c2cccs2)n1`, with 136%. Then `CC(C)C[C@H](NC(=O)[C@@H]1CCC(=O)N1)C(=O)N[C@@H](CCCCN)C(=O)NC1(C(=O)O)CCCCC1` ([pGlu]LK[Ac6c]-OH), with 102% and 98%; and `CN(C(=O)[C@@H](Cc1ccc(O)cc1)NC(=O)OCc1ccccc1)[C@@H](Cc1ccccc1)C(=O)N[C@@H](Cc1ccc(O)cc1)C(=O)O`, with 46%; and `CCCCCCCCCCC(=O)N[C@@H](Cc1c[nH]cn1)C(=O)N[C@@H](Cc1c[nH]cn1)C(=O)N[C@@H](CO)C(=O)N(C)CCc1ccccn1`, with 47%. Then `O=C(N[C@@H](CO)C(=O)N[C@@H](Cc1ccccc1)C(=O)N[C@@H](CO)C(=O)Nc1ccc(F)cc1F)C(Br)C(Br)c1ccc(F)cc1` (stereo not given in full), with 94%. For `CCCCCCCCCCC(=O)N[C@@H](Cc1ccc(O)cc1)C(=O)N[C@@H](Cc1c[nH]cn1)C(=O)N[C@@H](Cc1c[nH]cn1)C(=O)NOC(C)(C)C`, the inhibition was found to be 47%.
